Shown are actives, neighbours in structure and some others; about 3.2% of the full set was active somewhere.
Cneo AK release: Cryptococcus neoformans cell lysis inducers, primary screen, AK release luminescence, single concentration; lysis activity, % at 15 µM; C. neoformans lysis, adenylate kinase release luminescence, 4 h; normalised: neutral wells 0, clomiphene wells 100; 360,000 compounds, 0.2% hits;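 active = mean lysis activity across replicates of at least 80%, whatever share of replicates individually reach that level; inactive = mean lysis activity below 80%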
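Test system: log-phase Cryptococcus neoformans yeast cells. Input: 5 × 10^6 yeast cells/mL. Medium: fresh YPD growth medium. Doses: single dose. Incubation: static 4 h at 37 °C with compound, 1 h detection. Measured by: luminescent adenylate kinase detection reagent. Read-out: signal increase indicating cell lysis. Benchmarks: Clomiphene.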
PfHsp90 set2: growth inhibition of PfHsp90-expressing yeast, primary screen, antimalarial PfHsp90 inhibitor project, S. cerevisiae, BacTiter-Glo luminescence, single point, set 2; BacTiter-Glo ATP, 48 h; yeast lacking PDR1 and PDR3 efflux regulators; inhibition, % at 9.4 µM; 310,000 compounds, 0.32% hits;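 active = every replicate shows inhibition above about 80%, whatever the replicate mean, limit read from the data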
rRNA inh HTS: reduced GFP signal of wild-type E. coli, primary screen, bacterial rRNA inhibitor project, GFP/RFP fluorescence, OD600, single point; E. coli WT GFP vs humanized-ribosome RFP mutants, 24 h; stronger effect = lower value; DMSO median 0, no signal -100; GFP signal change (wild-type ribosome), % (concentration not given with the values); 350,000 compounds, 1.6% hits;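 active = significant combined selectivity score with lowered wild-type GFP, culture density cut under 30%, mutant RFP and density less affected; inactive = any of these conditions unmet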
AF4-AF9 inh: inhibitors of AF4 peptide binding to AF9, primary screen, biochemical, AlphaScreen, biotin-AF4 peptide, FLAG-AF9, single point; 350,000 compounds, 0.47% hits; Protein AF-9 (Homo sapiens), P42568; AID 651704, 2012; inhibition, % at 10 µM;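 active = every replicate reaching a set inhibition limit, whatever the replicate mean, cut at about 25% in these data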
Target sequence (P42568 whole entry, looked up): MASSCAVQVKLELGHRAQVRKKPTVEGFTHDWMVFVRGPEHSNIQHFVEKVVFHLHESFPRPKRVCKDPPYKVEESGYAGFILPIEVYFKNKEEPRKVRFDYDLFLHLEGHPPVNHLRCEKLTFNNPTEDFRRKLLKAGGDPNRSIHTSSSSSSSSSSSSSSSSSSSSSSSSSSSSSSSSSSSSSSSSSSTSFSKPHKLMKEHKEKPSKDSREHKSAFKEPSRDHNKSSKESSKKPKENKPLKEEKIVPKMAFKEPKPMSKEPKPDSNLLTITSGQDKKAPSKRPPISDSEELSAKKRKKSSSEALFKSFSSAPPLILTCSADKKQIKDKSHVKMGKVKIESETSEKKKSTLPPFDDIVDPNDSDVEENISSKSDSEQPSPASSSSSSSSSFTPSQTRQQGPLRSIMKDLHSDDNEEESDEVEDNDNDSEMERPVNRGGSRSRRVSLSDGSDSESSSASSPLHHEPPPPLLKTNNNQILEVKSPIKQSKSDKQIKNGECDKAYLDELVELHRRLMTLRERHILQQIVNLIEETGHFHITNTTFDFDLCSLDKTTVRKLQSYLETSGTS
DENV2 CPE: inhibitors of DENV2 cytopathic effect, primary screen, cell-based, plate reader, single concentration; CPE inhibition, % at 9.99 µM; 350,000 compounds, 1.7% hits; DENV2-infected cells, cytopathic effect rescue; AID 651640, 2012; in the data active = CPE inhibition above about 20%, passing the limit was not always enough; tested in BHK-21 cells
S100A4 inh HTS: inhibitors of S100A4-myosin IIA peptide binding, primary screen, biochemical, fluorescence polarization, TAMRA-MyoIIA peptide | Protein S100-A4 (Homo sapiens), P26447 | inhibition, % at 10.7 µM | 360,000 compounds, 0.14% hits | AID 652163, 2013;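 active = mean inhibition of at least 70% across replicates, with every replicate also reaching that level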
Target sequence (P26447 whole entry, looked up): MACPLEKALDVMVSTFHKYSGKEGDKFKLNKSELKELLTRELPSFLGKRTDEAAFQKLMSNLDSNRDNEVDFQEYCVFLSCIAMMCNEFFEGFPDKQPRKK
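assay system = human S100A4 monomer with TAMRA-labelled myosin IIA peptide | also added = labelled myosin peptide probe, 5 nM | incubation = 5 min between mix addition and reading | control set = DMSO and TFP controls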
Hits are given with their value.

For COc1ccc(Cc2nc3ccc(C(=O)NCc4cc(C)no4)cc3o2)cc1OC the results were Cneo AK release inactive, PfHsp90 set2 inactive, rRNA inh HTS inactive, AF4-AF9 inh inactive, DENV2 CPE inactive and S100A4 inh HTS inactive.
For O=C(C[C@H]1C[C@H]2c3cc(NC(=O)CC4CC4)ccc3O[C@H]2[C@H](CO)O1)NCc1ccc(Cl)cc1 the results were Cneo AK release inactive, rRNA inh HTS inactive, AF4-AF9 inh inactive, DENV2 CPE inactive and S100A4 inh HTS inactive.
O=[S@]1Oc2ccccc2-c2ccccc21 was read as Cneo AK release inactive, PfHsp90 set2 109.7, rRNA inh HTS inactive, AF4-AF9 inh inactive, DENV2 CPE 67.5 and S100A4 inh HTS inactive.
`CC(C)C1C(=O)N(Cc2cn(Cc3ccco3)nn2)CCS(=O)(=O)N1Cc1ccc(-c2cccc(N(C)C)c2)cc1` (stereo not drawn) gave rRNA inh HTS inactive, AF4-AF9 inh inactive, DENV2 CPE inactive and S100A4 inh HTS inactive.
`O=C1Nc2ccccc2/C1=C/c1ccccc1F` gave Cneo AK release inactive, PfHsp90 set2 inactive, rRNA inh HTS -29, AF4-AF9 inh inactive, DENV2 CPE inactive and S100A4 inh HTS inactive.
`C[C@@H]1CN([C@@H](C)CO)C(=O)c2cccc(NS(=O)(=O)c3ccccc3)c2O[C@@H]1CN(C)Cc1ccncc1` gave Cneo AK release inactive, rRNA inh HTS inactive, AF4-AF9 inh inactive, DENV2 CPE inactive and S100A4 inh HTS inactive.
For O=C(Nc1cccc(NC(=O)c2cccs2)c1)c1ccc2c(c1)OCO2 the results were Cneo AK release inactive, PfHsp90 set2 inactive, rRNA inh HTS -33.9, AF4-AF9 inh inactive, DENV2 CPE inactive and S100A4 inh HTS inactive.
`C[C@@H]1CN([C@@H](C)CO)C(=O)Cc2cc(NC(=O)Cn3cnnn3)ccc2O[C@H]1CN(C)Cc1ccc(C(=O)Nc2ccccc2N)cc1` gave rRNA inh HTS inactive, AF4-AF9 inh inactive, DENV2 CPE inactive and S100A4 inh HTS inactive.
Screening O=C(c1cccc(F)c1)N1CC(=O)N2[C@H](C1)[C@@H](c1ccc(-c3cccnc3)cc1)[C@@H]2CO returned rRNA inh HTS inactive, AF4-AF9 inh inactive, DENV2 CPE inactive and S100A4 inh HTS inactive.
COc1ccc(-c2csc3ncn(-c4ccccc4OC)c(=O)c23)cc1OC was read as Cneo AK release inactive, PfHsp90 set2 inactive, rRNA inh HTS -26, AF4-AF9 inh inactive, DENV2 CPE inactive and S100A4 inh HTS inactive.
CCOc1ccccc1N(CC(=O)Nc1ccc(OC)cc1)S(=O)(=O)c1ccccc1 was read as Cneo AK release inactive, PfHsp90 set2 inactive, rRNA inh HTS inactive, AF4-AF9 inh inactive, DENV2 CPE 28 and S100A4 inh HTS inactive.
For Cc1ccc(S(=O)(=O)Nc2ccc3c(c2)C(=O)N([C@@H](C)CO)C[C@H](C)[C@H](CN(C)C(=O)NC(C)C)O3)cc1 the results were Cneo AK release inactive, rRNA inh HTS inactive, AF4-AF9 inh inactive, DENV2 CPE 31.9 and S100A4 inh HTS inactive.
Screening Oc1c(Br)cc(Br)cc1CNc1cccc2cccnc12 returned Cneo AK release inactive, PfHsp90 set2 inactive, rRNA inh HTS -22.5, AF4-AF9 inh inactive, DENV2 CPE inactive and S100A4 inh HTS inactive.
Screening COC(=O)C1=C(C)N(C)C(=NCc2ccc(OC)cc2)NC1c1ccc(C(F)(F)F)cc1 (stereo not drawn) returned rRNA inh HTS inactive, AF4-AF9 inh inactive, DENV2 CPE inactive and S100A4 inh HTS inactive.
CCCC(=O)Nc1ccc2c(c1)OC[C@H](C)N(C(=O)c1ccccn1)C[C@H](C)[C@H](OC)CN(C)C2=O was read as Cneo AK release inactive, rRNA inh HTS inactive, AF4-AF9 inh inactive, DENV2 CPE inactive and S100A4 inh HTS inactive.
Screening Cc1noc(C)c1S(=O)(=O)N(C)C[C@@H]1OCCCC[C@H](C)Oc2ccc(NC(=O)CCCN(C)C)cc2C(=O)N([C@H](C)CO)C[C@@H]1C returned Cneo AK release inactive, rRNA inh HTS inactive, AF4-AF9 inh inactive, DENV2 CPE inactive and S100A4 inh HTS inactive.
O=C(C[C@H]1CC[C@@H]2[C@H](COC[C@@H](O)CN2Cc2nccs2)O1)NCc1ccccc1 was read as Cneo AK release inactive, rRNA inh HTS inactive, AF4-AF9 inh inactive, DENV2 CPE inactive and S100A4 inh HTS inactive.
For O=C1CCC(=O)N(O)CCCCCNC(=O)CCC(=O)N(O)CCCCNC(=O)CCC(=O)N(O)CCCCCN1 the results were Cneo AK release inactive, PfHsp90 set2 inactive, AF4-AF9 inh inactive, DENV2 CPE 87 and S100A4 inh HTS inactive.
`O=C(c1ccccc1F)N1CC(=O)N2[C@@H](CO)[C@H](c3ccc(C#Cc4ccccc4)cc3)[C@@H]2C1` gave rRNA inh HTS inactive, AF4-AF9 inh inactive, DENV2 CPE inactive and S100A4 inh HTS 79.
`Cc1nnc(SCC(=O)Nc2ccccc2F)n1Cc1ccco1` gave Cneo AK release inactive, PfHsp90 set2 inactive, rRNA inh HTS inactive, AF4-AF9 inh inactive, DENV2 CPE 64 and S100A4 inh HTS inactive.
Screening COc1ccc(-c2cc(C)no2)cc1S(=O)(=O)NCC(C)c1ccccc1 (stereo not drawn) returned Cneo AK release inactive, PfHsp90 set2 inactive, rRNA inh HTS inactive, AF4-AF9 inh inactive, DENV2 CPE inactive and S100A4 inh HTS inactive.
For C[C@@]12C(=O)Nc3ccc(Cl)cc3C(=O)N1[C@H]1c3ccccc3OC[C@@H]1[C@@H]2c1ccccc1 the results were Cneo AK release inactive and PfHsp90 set2 106.7.
For COc1ccccc1C(=O)N1C[C@@H]2[C@H](c3ccccc31)[C@@H](CO)N2C(=O)C1CCCCC1 the results were Cneo AK release inactive, rRNA inh HTS inactive, AF4-AF9 inh inactive, DENV2 CPE inactive and S100A4 inh HTS inactive.
CC(=O)Nc1ccc(S(=O)(=O)N2CCCCC2c2cccnc2)cc1 (stereo not drawn) was read as Cneo AK release inactive and PfHsp90 set2 inactive.
`Cc1cc(/C=C(\C#N)C(=O)N2CCOCC2)c(C)n1C1CCCC1` gave PfHsp90 set2 inactive, rRNA inh HTS -22.0, AF4-AF9 inh inactive, DENV2 CPE inactive and S100A4 inh HTS inactive.
O=C(CSc1nc2c(oc3ccccc32)c(=O)n1CC1CCCO1)NCc1ccccc1 (stereo not drawn) was read as Cneo AK release inactive, PfHsp90 set2 inactive, rRNA inh HTS inactive, AF4-AF9 inh inactive, DENV2 CPE 72 and S100A4 inh HTS inactive.
For S=C(NCCc1ccc(Cl)cc1)NCc1ccccc1 the results were Cneo AK release 114.5 and PfHsp90 set2 inactive.

From PubChem BioAssay
